Among the data in ChEMBL document CHEMBL1130231, “Betidamino acid scan of the GnRH antagonist acyline” (J Med Chem, 1997) are IC50 values, retold here.

The test addresses T1, Gonadotropin-releasing hormone receptor (Rattus norvegicus, UniProt P30969).
T1 sequence (P30969 whole entry): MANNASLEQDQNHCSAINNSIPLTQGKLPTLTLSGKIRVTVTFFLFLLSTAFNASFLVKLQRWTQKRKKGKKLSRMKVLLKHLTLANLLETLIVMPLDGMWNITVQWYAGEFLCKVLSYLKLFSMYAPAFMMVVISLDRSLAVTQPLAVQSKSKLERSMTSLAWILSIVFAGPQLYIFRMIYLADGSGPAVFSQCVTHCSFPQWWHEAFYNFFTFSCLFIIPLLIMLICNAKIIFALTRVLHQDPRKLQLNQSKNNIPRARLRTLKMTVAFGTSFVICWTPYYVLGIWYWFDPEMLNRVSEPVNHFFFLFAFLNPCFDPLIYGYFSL
Description: Inhibition of binding of radiolabeled histrelin to Gonadotropin-releasing hormone receptor (GnRHr) in rat pituitary gland membranes. The class given is cell membranes, Membrane. The procedure, abridged:
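Rat anterior pituitary membranes (male and female glands equal numbers), homogenized in 0.32 M sucrose/aprotinin, 4000g pellet, diluted 15-fold in 10 mM Hepes, 0.2% BSA, pH 7.6. Filtration onto PEI-treated glass filters, scintillation counting. IC50 in nM, duplicate, n = 1.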
What is called IC50 is the midpoint of a concentration-inhibition curve. Higher therefore signals weaker potency in that assay. Consider `CC(=O)Nc1ccc(C[C@H](NC(=O)[C@H](NC=O)NC(=O)[C@@H](Cc2cccnc2)NC(=O)[C@@H](Cc2ccc(Cl)cc2)NC(=O)[C@@H](Cc2ccc3ccccc3c2)NC(C)=O)C(=O)N[C@H](Cc2ccc(NC(C)=O)cc2)C(=O)N[C@@H](CC(C)C)C(=O)N[C@@H](CCCCNC(C)C)C(=O)N2CCC[C@H]2C(=O)N[C@H](C)C(N)=O)cc1`, for which the IC50 turned out to be 0.84 nM.

Consider `CC(=O)Nc1ccc(C[C@H](NC(=O)[C@H](CO)NC(=O)[C@@H](Cc2cccnc2)NC(=O)[C@@H](NC(=O)c2cnccn2)NC(=O)[C@@H](Cc2ccc3ccccc3c2)NC(C)=O)C(=O)N[C@H](Cc2ccc(NC(C)=O)cc2)C(=O)N[C@@H](CC(C)C)C(=O)N[C@@H](CCCCNC(C)C)C(=O)N2CCC[C@H]2C(=O)N[C@H](C)C(N)=O)cc1`, for which the IC50 is 2000 nM.

`CC(=O)Nc1ccc(C[C@H](NC(=O)[C@H](CO)NC(=O)[C@@H](Cc2cccnc2)NC(=O)[C@@H](Cc2ccc(Cl)cc2)NC(=O)[C@@H](Cc2ccc3ccccc3c2)NC(C)=O)C(=O)N[C@H](Cc2ccc(NC(C)=O)cc2)C(=O)N[C@@H](CC(C)C)C(=O)N[C@@H](C(=O)N2CCC[C@H]2C(=O)N[C@H](C)C(N)=O)N(C)C(=O)CCNC(C)C)cc1` (single isomer, unassigned) registered an IC50 of 2.4 nM.

`CC(=O)Nc1ccc(C[C@H](NC(=O)[C@H](CO)NC(=O)[C@@H](Cc2cccnc2)NC(=O)[C@@H](Cc2ccc(Cl)cc2)NC(=O)[C@@H](Cc2ccc3ccccc3c2)NC(C)=O)C(=O)N[C@H](Cc2ccc(NC(C)=O)cc2)C(=O)N[C@@H](CNC(=O)C(C)C)C(=O)N[C@@H](CCCCNC(C)C)C(=O)N2CCC[C@H]2C(=O)N[C@H](C)C(N)=O)cc1` returned an IC50 of 2 nM.

Turning to `CC(=O)Nc1ccc(C[C@@H](NC(=O)[C@H](NC(=O)[C@H](CO)NC(=O)[C@@H](Cc2cccnc2)NC(=O)[C@@H](Cc2ccc(Cl)cc2)NC(=O)[C@@H](Cc2ccc3ccccc3c2)NC(C)=O)N(C)C(=O)c2ccc(NC(C)=O)cc2)C(=O)N[C@@H](CC(C)C)C(=O)N[C@@H](CCCCNC(C)C)C(=O)N2CCC[C@H]2C(=O)N[C@H](C)C(N)=O)cc1`, the IC50 was found to be 0.43 nM.

On to `CC(=O)Nc1ccc(C[C@H](NC(=O)[C@H](CO)NC(=O)[C@@H](Cc2cccnc2)NC(=O)[C@@H](Cc2ccc(Cl)cc2)NC(=O)[C@@H](Cc2ccc3ccccc3c2)NC(C)=O)C(=O)N[C@H](Cc2ccc(NC(C)=O)cc2)C(=O)N[C@H](C(=O)N[C@@H](CCCCNC(C)C)C(=O)N2CCC[C@H]2C(=O)N[C@H](C)C(N)=O)N(C)C(=O)C(C)C)cc1`, for which the IC50 came out at 0.53 nM.

The compound `CC(=O)Nc1ccc(C[C@H](NC(=O)[C@H](CO)NC(=O)[C@@H](Cc2cccnc2)NC(=O)[C@@H](Cc2ccc(Cl)cc2)NC(=O)[C@@H](Cc2ccc3ccccc3c2)NC(C)=O)C(=O)N[C@H](Cc2ccc(NC(C)=O)cc2)C(=O)N[C@@H](CC(C)C)C(=O)N[C@@H](CCCCNC(C)C)C(=O)N2CCC[C@H]2C(=O)N[C@@H](NC=O)C(N)=O)cc1` (single isomer, unassigned) gave an IC50 of 0.62 nM.

`CC(=O)Nc1ccc(C[C@H](NC(=O)[C@H](CO)NC(=O)[C@@H](Cc2cccnc2)NC(=O)[C@@H](Cc2ccc(Cl)cc2)NC(=O)[C@@H](NC(C)=O)N(C)C(=O)c2ccc3ccccc3c2)C(=O)N[C@H](Cc2ccc(NC(C)=O)cc2)C(=O)N[C@@H](CC(C)C)C(=O)N[C@@H](CCCCNC(C)C)C(=O)N2CCC[C@H]2C(=O)N[C@H](C)C(N)=O)cc1` (single isomer, unassigned) gave an IC50 of 0.3 nM.

In turn, `CC(=O)Nc1ccc(C[C@H](NC(=O)[C@H](CO)NC(=O)[C@@H](Cc2cccnc2)NC(=O)[C@@H](Cc2ccc(Cl)cc2)NC(=O)[C@@H](Cc2ccc3ccccc3c2)NC(C)=O)C(=O)N[C@H](Cc2ccc(NC(C)=O)cc2)C(=O)N[C@@H](CC(C)C)C(=O)N[C@@H](CCCCNC(C)C)C(=O)N2CCC[C@H]2C(=O)N[C@H](N)C(N)=O)cc1` came in with an IC50 of 0.48 nM.

`CC(=O)Nc1ccc(C[C@@H](NC(=O)[C@@H](NC(=O)c2ccc(NC(C)=O)cc2)NC(=O)[C@H](CO)NC(=O)[C@@H](Cc2cccnc2)NC(=O)[C@@H](Cc2ccc(Cl)cc2)NC(=O)[C@@H](Cc2ccc3ccccc3c2)NC(C)=O)C(=O)N[C@@H](CC(C)C)C(=O)N[C@@H](CCCCNC(C)C)C(=O)N2CCC[C@H]2C(=O)N[C@H](C)C(N)=O)cc1` registered an IC50 of 0.51 nM.

`CC(=O)Nc1ccc(C[C@H](NC(=O)[C@H](CO)NC(=O)[C@@H](Cc2cccnc2)NC(=O)[C@@H](Cc2ccc(Cl)cc2)NC(=O)[C@H](NC(C)=O)NC(=O)c2ccc3ccccc3c2)C(=O)N[C@H](Cc2ccc(NC(C)=O)cc2)C(=O)N[C@@H](CC(C)C)C(=O)N[C@@H](CCCCNC(C)C)C(=O)N2CCC[C@H]2C(=O)N[C@H](C)C(N)=O)cc1` showed an IC50 of 0.88 nM.

With `CC(=O)Nc1ccc(C[C@H](NC(=O)[C@H](CO)NC(=O)[C@@H](Cc2cccnc2)NC(=O)[C@@H](Cc2ccc(Cl)cc2)NC(=O)[C@@H](Cc2ccc3ccccc3c2)NC(C)=O)C(=O)N[C@H](Cc2ccc(NC(C)=O)cc2)C(=O)N[C@@H](CC(C)C)C(=O)N[C@@H](CCCCNC(C)C)C(=O)N2CCC[C@H]2C(=O)N[C@@H](C)C(N)=O)cc1`, the IC50 came out at 0.38 nM.

For the compound `CC(=O)Nc1ccc(C[C@H](NC(=O)[C@H](CO)NC(=O)[C@@H](Cc2cccnc2)NC(=O)[C@@H](Cc2ccc(Cl)cc2)NC(=O)[C@H](Cc2ccc3ccccc3c2)NC(C)=O)C(=O)N[C@H](Cc2ccc(NC(C)=O)cc2)C(=O)N[C@@H](CC(C)C)C(=O)N[C@@H](CCCCNC(C)C)C(=O)N2CCC[C@H]2C(=O)N[C@H](C)C(N)=O)cc1`, the IC50 was found to be 0.64 nM.

Consider `CC(=O)Nc1ccc(C[C@H](NC(=O)[C@H](CO)NC(=O)[C@@H](Cc2cccnc2)NC(=O)[C@@H](Cc2ccc(Cl)cc2)NC(=O)[C@@H](Cc2ccc3ccccc3c2)NC(C)=O)C(=O)N[C@H](Cc2ccc(NC(C)=O)cc2)C(=O)N[C@@H](NC(=O)C(C)C)C(=O)N[C@@H](CCCCNC(C)C)C(=O)N2CCC[C@H]2C(=O)N[C@H](C)C(N)=O)cc1`, for which the IC50 was 2 nM.

Consider `CC(=O)Nc1ccc(C[C@H](NC(=O)[C@H](CO)NC(=O)[C@@H](Cc2cccnc2)NC(=O)[C@@H](Cc2ccc(Cl)cc2)NC(=O)[C@@H](Cc2ccc3ccccc3c2)NC(C)=O)C(=O)N[C@H](Cc2ccc(NC(C)=O)cc2)C(=O)N[C@@H](CC(C)C)C(=O)NC(NC(=O)CNC(=N)N)C(=O)N2CCC[C@H]2C(=O)N[C@H](C)C(N)=O)cc1` (stereo partly drawn), for which the IC50 amounted to 0.74 nM.

In turn, `CC(=O)Nc1ccc(C[C@H](NC(=O)[C@H](CO)NC(=O)[C@@H](Cc2cccnc2)NC(=O)[C@H](NC(=O)c2cn[nH]c2N)NC(=O)[C@@H](Cc2ccc3ccccc3c2)NC(C)=O)C(=O)N[C@H](Cc2ccc(NC(C)=O)cc2)C(=O)N[C@@H](CC(C)C)C(=O)N[C@@H](CCCCNC(C)C)C(=O)N2CCC[C@H]2C(=O)N[C@H](C)C(N)=O)cc1` gave an IC50 of 2500 nM.

Turning to `CC(=O)Nc1ccc(C[C@H](NC(=O)[C@H](CO)NC(=O)[C@@H](Cc2cccnc2)NC(=O)[C@@H](Cc2ccc(Cl)cc2)NC(=O)[C@@H](Cc2ccc3ccccc3c2)NC(C)=O)C(=O)N[C@H](Cc2ccc(NC(C)=O)cc2)C(=O)N[C@@H](CC(C)C)C(=O)N[C@@H](CCCCNC(C)C)C(=O)N2CCC[C@H]2C(=O)N[C@H](C)C(N)=O)cc1`, the IC50 turned out to be 0.3 nM.

As for `CC(=O)Nc1ccc(C[C@H](NC(=O)[C@H](CO)NC(=O)[C@@H](Cc2cccnc2)NC(=O)[C@H](NC(=O)[C@@H](Cc2ccc3ccccc3c2)NC(C)=O)N(C)C(=O)c2ccc(Cl)cc2)C(=O)N[C@H](Cc2ccc(NC(C)=O)cc2)C(=O)N[C@@H](CC(C)C)C(=O)N[C@@H](CCCCNC(C)C)C(=O)N2CCC[C@H]2C(=O)N[C@H](C)C(N)=O)cc1`, the IC50 was determined as 1.2 nM.

Compound `CC(=O)Nc1ccc(C[C@H](NC(=O)[C@H](CO)NC(=O)[C@@H](NC(=O)[C@@H](Cc2ccc(Cl)cc2)NC(=O)[C@@H](Cc2ccc3ccccc3c2)NC(C)=O)N(C)C(=O)c2cccnc2)C(=O)N[C@H](Cc2ccc(NC(C)=O)cc2)C(=O)N[C@@H](CC(C)C)C(=O)N[C@@H](CCCCNC(C)C)C(=O)N2CCC[C@H]2C(=O)N[C@H](C)C(N)=O)cc1` (single isomer, unassigned) came in with an IC50 of 36 nM.

`CC(=O)Nc1ccc(C[C@H](NC(=O)[C@H](CO)NC(=O)[C@@H](Cc2cccnc2)NC(=O)[C@@H](Cc2ccc(Cl)cc2)NC(=O)[C@@H](Cc2ccc3ccccc3c2)NC(C)=O)C(=O)N[C@H](Cc2ccc(NC(C)=O)cc2)C(=O)N[C@@H](NC(C)=O)C(=O)N[C@@H](CCCCNC(C)C)C(=O)N2CCC[C@H]2C(=O)N[C@H](C)C(N)=O)cc1` gave an IC50 of 5 nM.

For the compound `CC(=O)Nc1ccc(C[C@H](NC(=O)[C@@H](NC(=O)[C@@H](Cc2cccnc2)NC(=O)[C@@H](Cc2ccc(Cl)cc2)NC(=O)[C@@H](Cc2ccc3ccccc3c2)NC(C)=O)N(C)C=O)C(=O)N[C@H](Cc2ccc(NC(C)=O)cc2)C(=O)N[C@@H](CC(C)C)C(=O)N[C@@H](CCCCNC(C)C)C(=O)N2CCC[C@H]2C(=O)N[C@H](C)C(N)=O)cc1` (single isomer, unassigned), the 50% inhibitory concentration (IC50) amounted to 5.5 nM.

`CC(=O)Nc1ccc(C[C@H](NC(=O)[C@@H](NC(=O)CO)NC(=O)[C@@H](Cc2cccnc2)NC(=O)[C@@H](Cc2ccc(Cl)cc2)NC(=O)[C@@H](Cc2ccc3ccccc3c2)NC(C)=O)C(=O)N[C@H](Cc2ccc(NC(C)=O)cc2)C(=O)N[C@@H](CC(C)C)C(=O)N[C@@H](CCCCNC(C)C)C(=O)N2CCC[C@H]2C(=O)N[C@H](C)C(N)=O)cc1` (single isomer, unassigned) came in with an IC50 of 0.056 nM.

In the case of `CC(=O)Nc1ccc(C[C@H](NC(=O)[C@H](CO)NC(=O)[C@H](NC(=O)c2ccncc2)NC(=O)[C@@H](Cc2ccc(Cl)cc2)NC(=O)[C@@H](Cc2ccc3ccccc3c2)NC(C)=O)C(=O)N[C@H](Cc2ccc(NC(C)=O)cc2)C(=O)N[C@@H](CC(C)C)C(=O)N[C@@H](CCCCNC(C)C)C(=O)N2CCC[C@H]2C(=O)N[C@H](C)C(N)=O)cc1` (single isomer, unassigned), the IC50 amounted to 220 nM.
